# Bioassay records (PubChem)
# Most compounds without a hit are left out; they make up all but 1.8% or so of the library.
# TCR CD3 inh: blocks the human TCR-CD3 interaction | TAMRA-labeled TCR probe fluorescence, biochemical | inhibition, % at 9.4 µM | actives 0.37% (n = 360,000) | AID 651800; in the data active = inhibition above about 19%;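 also: recombinant mutant TCR 2C K166C tagged with TAMRA read by polarization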
# ABHD4 inh: inhibitors of mouse ABHD4 | Q8VD66 | purified mABHD4, FP-Rh probe fluorescence polarization | inhibition, % at 8.92 µM | actives 0.54% (n = 370,000);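 active = inhibition exceeding the mean over every tested compound plus 3 SD, cut at about 30% in these data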
#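 Assay system: Wild-type mouse ABHD4 protein | Medium: HEPES pH 7.0 buffer, 150 mM NaCl, 0.01% Pluronic F-127 | Incubation: Enzyme–compound pre-incubation 45 min, then probe 60 min, both 25 °C | Technique: Fluorescence polarization with parallel and perpendicular emission, 525/598 nm | Evaluation: % inhibition of FP-Rh probe binding versus controls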
# Tn7 DDE FP: disrupts Tn7 cyclic peptide binding to fibrin D-Dimer-E complex. P02675. FP displacement of FITC-Tn7 peptide from fibrin DD(E); 0% = median of compound wells per plate. inhibition, % at 8.3 µM. actives 0.13% (n = 370,000). AID 720508;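 active = inhibition above the mean of compounds falling within the control limits plus 3 SD of them, cut at about 14% in these data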
#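 Also added: labelled Tn7 tracer, 0.1 µM; Assay system: human fibrin DD(E) protein; Amount: 2 µM fibrin DD(E); Schedule: 10 min compound pre-incubation, 3 h probe incubation at room temperature; Repeats: one replicate per compound; Read-out basis: percent inhibition; Measured by: fluorescence polarization of the labelled Tn7 tracer.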
# SIAE inh: inhibitors of human sialic acid acetylesterase SIAE; AID 1053197; actives 0.69% (n = 370,000); inhibition, % at 9.66 µM; SIAE FP-Rh probe binding, fluorescence polarization;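 active = inhibition above a cutoff: mean of compounds within the control limits plus 3 SD of those, cut at about 17% in these data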
# Tn6 DDE FP: DD(E)-Tn6 binding inhibition, primary FP screen; Fibrin DD(E) TRITC-Tn6 fluorescence polarization displacement; actives 0.21% (n = 370,000); inhibition, % at 8.3 µM;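 active = inhibition above a per-campaign cutoff: mean of compounds within control limits plus 3 SD, cut at about 15% in these data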
# HTRA1 inhibitor: HTRA1 (human) protease inhibition. actives 0.5% (n = 340,000). recombinant HTRA1, FP-rhodamine activity-based probe, fluorescence polarization. Q92743. inhibition, % at 5.96 µM; in the data active = inhibition above about 36%
# Target sequence (Q92743 whole entry, looked up): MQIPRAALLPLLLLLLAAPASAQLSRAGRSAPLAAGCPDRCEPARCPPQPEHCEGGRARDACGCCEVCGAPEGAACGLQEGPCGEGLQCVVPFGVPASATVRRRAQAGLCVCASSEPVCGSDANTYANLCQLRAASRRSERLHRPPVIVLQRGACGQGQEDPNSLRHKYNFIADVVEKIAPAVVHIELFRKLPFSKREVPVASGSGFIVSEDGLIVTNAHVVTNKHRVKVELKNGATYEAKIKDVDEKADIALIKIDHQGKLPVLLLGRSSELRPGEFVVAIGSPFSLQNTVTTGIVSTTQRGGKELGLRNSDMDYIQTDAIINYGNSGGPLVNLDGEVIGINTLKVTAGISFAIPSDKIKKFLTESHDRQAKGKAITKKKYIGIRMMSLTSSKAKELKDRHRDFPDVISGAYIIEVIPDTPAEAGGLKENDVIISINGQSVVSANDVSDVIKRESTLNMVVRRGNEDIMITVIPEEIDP
# HTRA1 conf: HTRA1 (human) inhibition, confirmation. actives 66% (n = 1,600). recombinant HTRA1, FP-rhodamine activity-based probe, fluorescence polarization. shares compounds with HTRA1 inhibitor. inhibition, % at 5.96 µM;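 active = mean inhibition over three repeats above a set limit taken from the earlier primary screen, cut at about 37% in these data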;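 also: inhibitors block probe binding so polarization drops and inhibition rises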
# Numbers stand for hits; – = inactive; · = not tested or not shown.
SMILES,TCR CD3 inh,ABHD4 inh,Tn7 DDE FP,SIAE inh,Tn6 DDE FP,HTRA1 inhibitor,HTRA1 conf
CCCCCCCCCCCCC/C=C/[C@@H](O)[C@@H](N)CO,–,–,–,–,–,38,67
Oc1c(C(Nc2nc3ccccc3s2)c2ccco2)ccc2cccnc12 (configuration not stated),–,–,–,–,–,36,40
CCC(=O)NC(c1cccs1)c1ccc2cccnc2c1O (configuration not stated),–,–,–,–,–,41,46
COc1cc(C(C(=O)NC(C)(C)C)N(C(=O)CNC(=O)c2cccs2)c2ccc(C(C)C)cc2)cc(OC)c1OC (configuration not stated),–,–,–,–,–,39,49
CCOc1ccc2nc3cc(N=Nc4ccc(N)nc4N)ccc3c(N)c2c1,·,·,·,·,·,47,70
O[C@H](COc1cccc(Cl)c1)CN1CCC(C(O)(c2ccccc2)c2ccccc2)CC1,·,–,–,–,–,·,·
Nc1cc2[nH]c(=O)c3ccccc3c2cc1[N+](=O)[O-],–,–,–,–,–,–,·
Nc1ncnc(Oc2cccc3cccnc23)c1[N+](=O)[O-],–,–,–,–,–,40,–
O=c1[nH][nH]c2cc(=O)n(-c3cccc(C(F)(F)F)c3)nc12,–,62,–,–,–,59,–
c1ccc2sc(-c3csc4c3CCNC4)nc2c1,·,–,–,–,–,·,·
Nc1ccn([C@@H]2O[C@H](C(=O)NCCc3ccc(F)cc3)[C@@H](O)[C@H]2O)c(=O)n1,–,–,–,–,–,·,·
COC(=O)CCC(=O)OC1(C)C(=O)C2=CN(c3ccc(OC)cc3)C(c3ccc(OC)cc3)=CC2=C(Br)C1=O (configuration not stated),·,·,·,·,·,53,63
Oc1c(C(Nc2nccs2)c2ccc(C(F)(F)F)cc2)ccc2cccnc12 (configuration not stated),–,–,–,–,–,43,54
Oc1ccc(CN2CCc3ccccc3C2)c2cccnc12,–,–,–,–,–,59,65
CC(=O)Nc1ccc2[nH]c3ccccc3c2c1,–,–,–,–,–,–,·
CCCCC1=CC2=CC(=O)C(C)(OC(=O)CC)C(=O)C2=CN1CCc1c[nH]c2ccccc12 (configuration not stated),–,–,–,–,–,51,36
CC(=O)N[C@H]1C[C@@H]2O[C@H](CO)CC[C@@H]2O[C@@H]1CCc1ccc(-c2ccc(F)cc2)cc1,·,–,–,–,–,·,·
COC(=O)COc1ccc(NC(=O)C(c2ccccc2)c2ccccc2)cc1,–,–,–,–,–,–,·
COC(=O)CCC(=O)OC1(C)C(=O)C2=CN(C3CCCC3)C(c3ccc(OC)cc3)=CC2=C(Br)C1=O (configuration not stated),–,–,–,–,–,61,52
CN(C)C=Nc1ccc(Cn2cnc3nc4ccc(Cl)cc4cc3c2=O)cc1,·,–,–,–,–,·,·
Cc1ccc(Cn2nnc3c2-c2ccccc2S(=O)(=O)N(C2CC2)C3)cc1,·,–,–,–,–,·,·
COCc1cc(C)nc(SCC(=O)c2ccc(O)c(O)c2)c1C#N,–,–,–,–,–,61,50
C=CCN1C=C2C(=O)C(C)(OC(=O)CCC(=O)OC)C(=O)C(Br)=C2C=C1c1ccc(OC)cc1 (configuration not stated),·,·,·,·,·,63,43
COc1ccc(C(NC(C)=O)c2ccc3cccnc3c2O)c(OC)c1 (configuration not stated),·,·,·,·,·,–,·
CNc1ccccc1/C(O)=C(\C#N)C(=O)NCc1cccc2ccccc12,·,–,–,–,–,·,·
SMILES,TCR CD3 inh,ABHD4 inh,Tn7 DDE FP,SIAE inh,Tn6 DDE FP,HTRA1 inhibitor,HTRA1 conf
CC[C@H]1C=C[C@@H](C(=O)NS(=O)(=O)c2ccc(C)cc2)N(C(C)=O)C1,·,–,–,–,–,·,·
NC(=O)/C(=N\OC(=O)c1ccco1)c1nc(-c2ccc(Br)cc2)cs1,–,–,–,–,–,67,47
CCN(C[C@H]1[C@@H](c2ccc(C3=CCCC3)cc2)[C@H](CO)N1c1nc(C)c(C)s1)S(=O)(=O)c1ccccc1[N+](=O)[O-],·,–,–,–,–,·,·
C[C@H]1[C@@H](OC(=O)NCc2ccc(Cl)c(Cl)c2)CC[C@@]23CCCN2C(=O)CCC[C@@H]13,·,–,–,–,–,·,·
CC1CCc2c(C(=O)NCC3CCCO3)csc2C1 (configuration not stated),–,–,–,–,–,–,·
Cc1cc(C)n(-c2ncc3c(n2)N(CCO)CCOC3=O)n1,–,–,–,–,–,–,·
CCOc1ccc(/C=C/C(=O)c2cc(Br)ccc(=O)c2O)cc1,–,–,–,–,–,51,44
COC(=O)CSc1nnc(-c2ccc(NS(=O)(=O)c3c(C(C)C)cc(C(C)C)cc3C(C)C)cc2)o1,·,–,–,–,–,·,·
Oc1ccc2ccccc2c1C1Nc2cccc3cccc(c23)N1,·,·,·,·,·,52,–
CCCCCCCCCCCCCCCC[N+](C)(C)Cc1ccc(F)cc1,–,44,–,–,–,64,64
CN(C)CCCNc1cc(C(C)(C)C)nc2c(-c3ccc(Cl)cc3)cnn12,–,–,–,–,–,49,70
CC1(OC(=O)C2CCCC2)C(=O)C=C2C=C(c3ccsc3)N(CCc3c[nH]c4ccccc34)C=C2C1=O (configuration not stated),·,·,·,·,·,36,–
C[C@H](NS(=O)(=O)c1ccc(Cl)cc1)C(=O)OCC(=O)c1ccc[nH]1,–,–,–,–,–,38,–
O=C(N/N=C/c1c[nH]c2ccccc12)c1ccc(O)c(O)c1,–,–,–,–,–,53,82
CC(C)CC(=O)NC(c1cccs1)c1ccc2cccnc2c1O (configuration not stated),·,·,·,·,·,43,38
Brc1csc(/C=N/Nc2nc3ccccc3s2)c1,–,–,–,–,–,40,–
COc1cc(/C=N/Nc2nc3ccccc3s2)cc([N+](=O)[O-])c1O,–,–,–,–,–,–,·
COc1cc(-c2csc(N3CCOCC3)n2)cc(OC)c1OC,–,–,–,–,–,–,·
COc1ccc(C(=O)Nc2ccc3c(c2)OCCO3)cc1,–,–,–,–,–,–,·
COc1cc(NC(=O)C2CCCN(S(=O)(=O)c3cccc4cccnc34)C2)cc(OC)c1 (configuration not stated),·,–,–,–,–,·,·
Nc1nc(-c2ccccn2)nc(N)c1Cc1ccc(Cl)cc1Cl,–,–,–,–,–,39,–
